ChEMBL document CHEMBL1152651, “In vivo and in vitro anti-leishmanial activities of 4-nitro-N-pyrimidin- and N-pyrazin-2-ylbenzenesulfonamides, and N2-(4-nitrophenyl)-N1-propylglycinamide” (Bioorg Med Chem, 2009)
Calls of active or inactive are those of the source. The calls are words filed in the database; no cut-off is given here.

Columns and labels:
[1] = tested on: Leishmania infantum; experiment: Antileishmanial activity against Leishmania infantum MCAN/ES/92/BCN 83 promastigotes at 100 ug/ml after 48 hrs by resazurin method; assay type: functional; conditions: for inhibition of growth at 100 µg/mL: MCAN/ES/92/BCN 83, 48 h, read-out: GI
How it was run: (§1)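 L. infantum MCAN/ES/92/BCN 83 promastigotes (Schneider's medium, 20% heat-inactivated FBS, 26 °C), 2.5 × 10^5 per well. Compounds in DMSO were first screened at 1, 10, 100 µg/mL, then 252 to 1.9 µM for active ones. After 48 h at 26 °C, resazurin was added and fluorescence read (ex 535/em 590 nm) for % growth inhibition. Triplicates; IC50 by least-squares linear regression.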

[2] = tested on: J774; experiment: Cytotoxicity against mouse J774 cells after 24 hrs by resazurin reduction test; assay type: cell-based
How it was run: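 J774 murine macrophages (RPMI 1640, 10% FBS, 37 °C, 5% CO2), 5 × 10^4 cells/well, adhered 24 h. Then exposed to compounds for 24 h. Resazurin added for 3 h; fluorescence read at ex 535/em 590 nm, background subtracted. Each concentration assayed three times.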

[3] = tested on: Leishmania infantum; experiment: Antileishmanial activity against Leishmania infantum MCAN/ES/92/BCN 83 promastigotes after 48 hrs by resazurin method; assay type: functional, organism-based; how it was run: as §1
[4] = tested on: Leishmania infantum; experiment: Antileishmanial activity against Leishmania infantum MCAN/ES/92/BCN 83 promastigotes-infected in BALB/c mouse assessed as reduction of parasite burden in liver at 5 mg/kg, ip once daily for 10 days by limit dilution assay relative to control; design: scale not given: the % may be the effect or the level left; conditions: route intraperitoneal
[5] = tested on: Calf thymus DNA; experiment: Binding affinity to calf thymus DNA assessed as melting temperature (Rvb Tm = 53.8 degC); assay type: nucleic-acid assay; conditions: Bos taurus
[6] = tested on: Nucleic Acid; experiment: Induction of Cu2+-dependent DNA cleavage in Escherichia coli pUC18 DNA assessed as degradation of super coiled form at 45 uM after 60 mins by agarose gel electrophoresis in presence of cupric chloride; assay type: nucleic-acid assay
How it was run: (§2)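 pUC18 plasmid in 0.1 M cacodylate pH 6.0 with CuCl2 + compound (1:1) at 15–45 µM final, plus ascorbate (50-fold excess over Cu(II)). 1 h at 37 °C. Supercoiled, circular and linear forms resolved on 0.8% agarose/0.5× TBE gel with ethidium bromide, 80 V, about 2 h.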

[7] = tested on: Mus musculus; experiment: Toxicity in BALB/c mouse assessed as reduction in body weight at 5 mg/kg, ip once daily; conditions: in vivo
[8] = tested on: Leishmania infantum; experiment: Antileishmanial activity against Leishmania infantum MCAN/ES/92/BCN 83 promastigotes-infected in BALB/c mouse assessed as reduction of parasite burden in spleen at 5 mg/kg, ip once daily for 10 days by limit dilution assay relative to control; design: scale not given: the % may be the effect or the level left; conditions: route intraperitoneal
[9] = tested on: Calf thymus DNA; experiment: Binding affinity to calf thymus DNA assessed as increase in DNA viscosity at 1 to 30 uM by viscometer; assay type: nucleic-acid assay; conditions: Bos taurus
How it was run: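 Ubbelohde viscometer at 25.0 or 37.0 °C. Compounds in DMF/cacodylate buffer (pH 6) 2:10 added to 50 µM CT-DNA in cacodylate buffer; final 1–30 µM. Flow times in triplicate, η = t − t0. Plotted as (η/η0)^1/3 versus the compound/DNA ratio.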

[10] = tested on: Nucleic Acid; experiment: Induction of supercoiled Escherichia coli pUC18 DNA cleavage at 6 to 60 uM after 60 mins by agarose gel electrophoresis; assay type: nucleic-acid assay
How it was run: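 Supercoiled pUC18 plasmid in 0.1 M cacodylate buffer pH 6.0 with compound at 6–60 µM final, 1 h at 37 °C. Analysed by 0.8% agarose gel in 0.5× TBE with ethidium bromide, 80 V, about 2 h.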

[11] = tested on: Nucleic Acid; experiment: Induction of Cu2+-dependent DNA cleavage in Escherichia coli pUC18 DNA assessed as degradation of super coiled form at 15 to 30 uM after 60 mins by agarose gel electrophoresis in presence of cupric chloride; assay type: nucleic-acid assay; how it was run: as §2
[12] = tested on: Mus musculus; experiment: Toxicity in BALB/c mouse assessed as reduction hair loss at 5 mg/kg, ip once daily; conditions: in vivo
[13] = Mus musculus, J774, 24 h, read-out: IC50
[14] = Leishmania infantum, MCAN/ES/92/BCN 83, 48 h, read-out: IC50

SMILES | inhibition of growth at 100 µg/mL [1] [%] | IC50 [3, 14] [µM] | also measured
Cc1cc(C)nc(NS(=O)(=O)c2ccc(Cl)cc2)n1 | 71.5 | 224 | IC50 [2, 13]: > 256 µM
O=S(=O)(Nc1ncccn1)c1ccc(Cl)cc1 | – | – | growth inhibition (GI) [1]: inactive; IC50 ([2]; j774): Not Active; IC50 [3]: Not Active
CCCNC(=O)CNc1ccc([N+](=O)[O-])cc1 | 85 | 156 | Activity [4]: 97.95%; Tm [5]: 54 °C; Activity [6]: Active; Activity [7]: Non-toxic; IC50 [2, 13]: > 256 µM; Activity [8]: 99.89%; Activity [9]: inactive; Activity [10]: inactive; Activity [11]: inactive; Activity [12]: Non-toxic
O=S(=O)(Nc1ncccn1)c1ccc(F)cc1 | – | – | growth inhibition (GI) [1]: inactive; IC50 ([2]; j774): Not Active; IC50 [3]: Not Active
Cc1cnc(NS(=O)(=O)c2ccc(Cl)cc2)s1 | 74.5 | > 256 | –
O=[N+]([O-])c1ccc(S(=O)(=O)Nc2ccc3[nH]ncc3c2)cc1 | 88.2 | 14.5 | IC50 [2, 13]: > 256 µM
Cc1cnc(NS(=O)(=O)c2ccc([N+](=O)[O-])cc2)s1 | 36.7 | > 256 | –
CS(=O)(=O)Nc1ncccn1 | – | – | growth inhibition (GI) [1]: inactive; IC50 ([2]; j774): Not Active; IC50 [3]: Not Active
Cc1cc(C)nc(NS(=O)(=O)c2ccc([N+](=O)[O-])cc2)n1 | 33.3 | > 256 | –
O=[N+]([O-])c1cccc(S(=O)(=O)Nc2ncccn2)c1 | – | – | growth inhibition (GI) [1]: inactive; IC50 ([2]; j774): Not Active; IC50 [3]: Not Active
COc1ccc(S(=O)(=O)Nc2ncccn2)cc1 | 29.6 | > 256 | –
Cc1cc(NS(=O)(=O)c2ccc([N+](=O)[O-])cc2)no1 | 85.6 | 126 | IC50 [2, 13]: > 256 µM
O=S(=O)(Nc1cnccn1)c1ccccc1 | 37 | > 256 | –
O=[N+]([O-])c1ccc(S(=O)(=O)Nc2nccs2)cc1 [PARA-NITROSULFATHIAZOLE] | 58.6 | > 256 | –
Nc1ccc(S(=O)(=O)Nc2ncccn2)cc1 [SULFADIAZINE] | – | – | growth inhibition (GI) [1]: inactive; IC50 ([2]; j774): Not Active; IC50 [3]: Not Active
O=[N+]([O-])c1ccc(S(=O)(=O)Nc2ncccn2)cc1 | 92.7 | 100 | Activity [4]: 97.58%; Tm [5]: 54.2 °C; Activity [6]: Active; Activity [7]: Non-toxic; IC50 [2, 13]: > 256 µM; Activity [8]: 99.82%; Activity [9]: inactive; Activity [10]: inactive; Activity [11]: inactive; Activity [12]: Non-toxic
Cc1cc(NS(=O)(=O)c2ccc([N+](=O)[O-])cc2)n[nH]1 | 71.5 | 164 | IC50 [2, 13]: > 256 µM

SMILES | inhibition of growth at 100 µg/mL [1] [%] | IC50 [3, 14] [µM] | also measured
O=S(=O)(Nc1ncccn1)c1ccc(Br)cc1 | – | – | growth inhibition (GI) [1]: inactive; IC50 ([2]; j774): Not Active; IC50 [3]: Not Active
O=S(=O)(Nc1cnccn1)c1ccc(Cl)cc1 | 25.3 | > 256 | –
O=S(=O)(Nc1ncccn1)c1ccccc1 | 20.3 | > 256 | –
O=[N+]([O-])c1ccc(S(=O)(=O)Nc2ccccn2)cc1 | 39.3 | > 256 | –
O=S(=O)(Nc1nccs1)c1ccc(Cl)cc1 | 65 | > 256 | –
Cc1cc(NS(=O)(=O)c2ccccc2)no1 | 17.9 | > 256 | –
O=[N+]([O-])c1ccc(S(=O)(=O)Nc2ccc3c(c2)CCC3)cc1 | 91.9 | < 1 | IC50 [2, 13]: 61 µM
O=[N+]([O-])c1ccc(S(=O)(=O)Nc2cccnc2)cc1 | 35.7 | > 256 | –
Cc1csc(NS(=O)(=O)c2ccc([N+](=O)[O-])cc2)n1 | 55.6 | > 256 | –
Cc1cc(NS(=O)(=O)c2ccc(Cl)cc2)no1 | 15.7 | > 256 | –
O=[N+]([O-])c1ccc(S(=O)(=O)Nc2cnccn2)cc1 | 90.8 | 66.2 | Activity [4]: 99.28%; Activity [7]: Non-toxic; IC50 [2, 13]: > 256 µM; Activity [8]: 99.44%; Activity [12]: Non-toxic
O=[N+]([O-])c1ccc(S(=O)(=O)Nc2ccncc2)cc1 | 46.3 | > 256 | –
O=S(=O)(Nc1ccc2c(c1)CCC2)c1ccc(Cl)cc1 | 49.9 | > 256 | –
Cc1cnc(NS(=O)(=O)c2ccccc2)s1 | 69 | > 256 | –
O=[N+]([O-])c1ccccc1S(=O)(=O)Nc1ncccn1 | 40.6 | > 256 | –
O=S(=O)(Nc1ccc2c(c1)CCC2)c1ccccc1 | 45.3 | > 256 | –
